According to ChEMBL document CHEMBL2384910, “Lead optimization of 5-amino-6-(2,2-dimethyl-5-oxo-4-phenylpiperazin-1-yl)-4-hydroxyhexanamides to reduce a cardiac safety issue: discovery of DS-8108b, an orally active renin inhibitor” (Bioorg Med Chem, 2013):
Changes are numbered by the printed parent chain.

Tests used:
Renin [1] = target: T1, Renin (Macaca fascicularis, UniProt Q6DLS0); experiment: Inhibition of renin in cynomolgus monkey plasma after 1 hr by RIA
T1 sequence (Q6DLS0 whole entry): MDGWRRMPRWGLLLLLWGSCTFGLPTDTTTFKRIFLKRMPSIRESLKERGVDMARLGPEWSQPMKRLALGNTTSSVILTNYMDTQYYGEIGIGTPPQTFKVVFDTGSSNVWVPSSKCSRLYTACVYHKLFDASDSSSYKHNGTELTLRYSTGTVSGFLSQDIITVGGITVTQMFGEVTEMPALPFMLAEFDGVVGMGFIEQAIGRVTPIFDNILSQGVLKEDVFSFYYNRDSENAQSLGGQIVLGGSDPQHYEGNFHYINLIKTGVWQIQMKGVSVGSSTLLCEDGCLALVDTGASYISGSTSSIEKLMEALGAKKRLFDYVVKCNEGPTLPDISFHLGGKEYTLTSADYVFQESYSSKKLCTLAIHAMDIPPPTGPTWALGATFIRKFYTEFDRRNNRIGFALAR
Summary of the method: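 Pooled mixed-gender EDTA cynomolgus monkey plasma with pH adjusting solution and Inhibitor A, compound in 1% DMSO final, incubated 1 h at 37 °C. Angiotensin I by competitive RIA; uninhibited and 4 °C controls define % inhibition; IC50 from four-parameter fit; ratio is compound IC50 over aliskiren IC50 in same plasma batch; ≥2 replicates.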

Renin [2] = target: T2, Renin (Homo sapiens, UniProt P00797); experiment: Inhibition of human recombinant renin using Arg-Glu(EDANS)-Ile-His-Pro-Phe-His-Leu-Val-Ile-His-Thr-Lys (DABCYL)-Arg as substrate incubated for 10 mins prior to substrate addition measured after 90 mins by fluorescence assay
T2 sequence (P00797 whole entry): T1 sequence (Q6DLS0 whole entry) with A68T, L214I, A235S
Summary of the method: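 Trypsin-activated recombinant human renin in 50 mM Tris-HCl pH 7.9, 100 mM NaCl, preincubated with compound 10 min at room temperature; FRET substrate Arg-Glu(EDANS)…Lys(DABCYL)-Arg added, 90 min at 37 °C.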

[3] = target: T3, Renin (Macaca fascicularis) (UniProt Q6DLS0); experiment: Ratio of compound IC50 to aliskiren IC50 for renin in cynomolgus monkey plasma
T3 sequence (whole entry): T1 sequence (Q6DLS0 whole entry)

Rattus norvegicus = experiment: Cardiotoxicity in Sprague-Dawley rat electrophysiology model assessed as QRS complex abnormalities at 10 mg/kg, iv by ECG analysis; assay type: toxicity, organism-based; set-up: dose 10 mg/kg, route intravenous; conditions: in vivo
Summary of the method: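 Male Sprague-Dawley rats anesthetized with inactin 100 mg/kg ip; surface lead II ECG recorded continuously. Compounds given as iv bolus via right jugular vein catheter after stabilization; QRS complex abnormality scored as no, moderate or severe change; n = 2 at 10 mg/kg.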

Row | SMILES | IC50 (Renin [1]) [nM] | IC50 (Renin [2]) [nM] | Ratio IC50 [3] | Activity (Rattus norvegicus)
1 | CC(C)[C@H](C[C@H](O)[C@@H](N)CN1CC(=O)N(c2ccccc2Cl)CC1(C)C)C(=O)Nc1ccc(F)cc1.O=C(O)/C=C/C(=O)O | 7.2 | 1.4 | 1.2 | Toxic
2 | Cc1ccc(F)cc1N1CC(C)(C)N(C[C@H](N)[C@@H](O)C[C@@H](C)C(=O)NCC(C)(C)C)CC1=O.O=C(O)/C=C/C(=O)O | 3.4 | 1.1 | 0.6 | Toxic
3 | CC(C)[C@H](C[C@H](O)[C@@H](N)CN1CC(=O)N(c2ccccc2Cl)CC1(C)C)C(=O)Nc1ccc(F)c(F)c1.O=C(O)/C=C/C(=O)O | 21 | 1.9 | 4.5 | Toxic
4 | Cc1ccc(F)cc1N1CC(C)(C)N(C[C@H](N)[C@@H](O)C[C@H](C(=O)Nc2cccnc2)C(C)C)CC1=O.O=C(O)/C=C/C(=O)O | 33 | 2.4 | 3.3 | Toxic
5 | CC[C@H](C[C@H](O)[C@@H](N)CN1CC(=O)N(c2ccccc2Cl)CC1(C)C)C(=O)NCC(CC)(CC)CO.O=C(O)/C=C/C(=O)O | 3 | 1 | 0.8 | Toxic
6 | CC(C)[C@H](C[C@H](O)[C@@H](N)CN1CC(=O)N(c2ccccc2Cl)CC1(C)C)C(=O)NCC(C)(C)CO.O=C(O)/C=C/C(=O)O | 9.6 | 1.7 | 0.8 | Toxic
7 | CC[C@H](C[C@H](O)[C@@H](N)CN1CC(=O)N(c2ccccc2Cl)CC1(C)C)C(=O)NCC1(CO)CCCCC1.O=C(O)/C=C/C(=O)O | 3.4 | 1.1 | 0.6 | Toxic
8 | CC(C)[C@H](C[C@H](O)[C@@H](N)CN1CC(=O)N(c2ccccc2Cl)CC1(C)C)C(=O)Nc1ccccn1.O=C(O)/C=C/C(=O)O | 3.4 | 1.8 | 0.7 | Toxic
9 | CC[C@H](C[C@H](O)[C@@H](N)CN1CC(=O)N(c2ccccc2Cl)CC1(C)C)C(=O)Nc1cc(OC)ccn1 | 33 | 6.7 | 13 | 
10 | CC[C@H](C[C@H](O)[C@@H](N)CN1CC(=O)N(c2ccccc2Cl)CC1(C)C)C(=O)NCC1(CO)CCCC1.O=C(O)/C=C/C(=O)O | 3 | 1.1 | 0.7 | Toxic
11 | CC(C)[C@H](C[C@H](O)[C@@H](N)CN1CC(=O)N(c2ccccc2Cl)CC1(C)C)C(=O)Nc1ncc(F)cc1F.O=C(O)/C=C/C(=O)O | 3.3 | 1.7 | 0.7 | Toxic
12 | Cc1ccc(F)cc1N1CC(C)(C)N(C[C@H](N)[C@@H](O)C[C@H](C(=O)NCC(C)(C)C(=O)O)C(C)C)CC1=O | 39 | 16 | 16 | 
13 | CC[C@H](C[C@H](O)[C@@H](N)CN1CC(=O)N(c2ccccc2Cl)CC1(C)C)C(=O)NCC(C)(C)C.O=C(O)/C=C/C(=O)O | 2.3 | 0.8 | 0.3 | Toxic
14 | CC(C)[C@H](C[C@H](O)[C@@H](N)CN1CC(=O)N(c2ccccc2Cl)CC1(C)C)C(=O)NC1CCOCC1.O=C(O)/C=C/C(=O)O | 9.8 | 2 | 1.4 | Toxic
15 | CC[C@H](C[C@H](O)[C@@H](N)CN1CC(=O)N(c2cc(F)ccc2C)CC1(C)C)C(=O)N[C@H]1C2CC3CC1C[C@](O)(C3)C2.O=C(O)/C=C/C(=O)O | 4.6 | 1.6 | 0.9 | Non-toxic
16 | CC[C@H](C[C@H](O)[C@@H](N)CN1CC(=O)N(c2ccccc2Cl)CC1(C)C)C(=O)Nc1ncccc1C.O=C(O)/C=C/C(=O)O | 15 | 3.8 | 2.9 | Toxic
17 | CCCCNC(=O)[C@@H](C[C@H](O)[C@@H](N)CN1CC(=O)N(c2cc(F)ccc2Cl)CC1(C)C)C(C)C |  |  | 1.2 | 

Row | SMILES | IC50 (Renin [1]) [nM] | IC50 (Renin [2]) [nM] | Ratio IC50 [3] | Activity (Rattus norvegicus)
18 | COC(=O)C(C)(C)CNC(=O)[C@@H](C[C@H](O)[C@@H](N)CN1CC(=O)N(c2ccccc2Cl)CC1(C)C)C(C)C.O=C(O)/C=C/C(=O)O | 23 | 1.8 | 1.6 | Toxic
19 | CC(C)[C@H](C[C@H](O)[C@@H](N)CN1CC(=O)N(c2ccccc2Cl)CC1(C)C)C(=O)Nc1ccccc1.O=C(O)/C=C/C(=O)O | 9.2 | 1.4 | 1.3 | Toxic
20 | CC[C@H](C[C@H](O)[C@@H](N)CN1CC(=O)N(c2ccccc2Cl)CC1(C)C)C(=O)Nc1ccc(F)cn1.O=C(O)/C=C/C(=O)O | 2.1 | 1 | 0.6 | Toxic
21 | Cc1ccc(F)cc1N1CC(C)(C)N(C[C@H](N)[C@@H](O)C[C@H](C(=O)N[C@H]2C3CC4CC2C[C@](O)(C4)C3)C(C)C)CC1=O.O=C(O)/C=C/C(=O)O | 10 | 1.7 | 0.9 | Non-toxic
22 | C[C@H](C[C@H](O)[C@@H](N)CN1CC(=O)N(c2ccccc2Cl)CC1(C)C)C(=O)NCC(C)(C)C | 2.1 | 1 | 0.5 | 
23 | CC(C)CNC(=O)C(C)(C)C[C@H](O)[C@@H](N)CN1CC(=O)N(c2cc(F)ccc2Cl)CC1(C)C.O=C(O)/C=C/C(=O)O | 738 | 97 | 132 | Toxic
24 | CC(C)[C@H](C[C@H](O)[C@@H](N)CN1CC(=O)N(c2cc(F)ccc2Cl)CC1(C)C)C(=O)N[C@H]1C2CC3CC1C[C@](O)(C3)C2.O=C(O)/C=C/C(=O)O | 7.8 | 1.9 | 0.7 | Non-toxic
25 | CC(C)NC(=O)[C@@H](C[C@H](O)[C@@H](N)CN1CC(=O)N(c2ccccc2Cl)CC1(C)C)C(C)C.O=C(O)/C=C/C(=O)O | 33 | 2.9 | 2.7 | Toxic
26 | CC(C)[C@H](C[C@H](O)[C@@H](N)CN1CC(=O)N(c2ccccc2Cl)CC1(C)C)C(=O)NCC(C)(C)C(N)=O.O=C(O)/C=C/C(=O)O |  |  | 1.2 | Non-toxic
27 | CC[C@H](C[C@H](O)[C@@H](N)CN1CC(=O)N(c2ccccc2Cl)CC1(C)C)C(=O)Nc1ccc(OC)cc1.O=C(O)/C=C/C(=O)O | 11 | 1.4 | 2.1 | Toxic
28 | CC(C)[C@H](C[C@H](O)[C@@H](N)CN1CC(=O)N(c2ccccc2Cl)CC1(C)C)C(=O)Nc1ccc(F)cc1F.O=C(O)/C=C/C(=O)O | 14 | 2 | 3 | Toxic
29 | Cc1cccc(NC(=O)[C@@H](C[C@H](O)[C@@H](N)CN2CC(=O)N(c3ccccc3Cl)CC2(C)C)C(C)C)n1.O=C(O)/C=C/C(=O)O | 47 | 5.6 | 7.3 | Toxic
30 | CC(C)[C@H](C[C@H](O)[C@@H](N)CN1CC(=O)N(c2ccccc2Cl)CC1(C)C)C(=O)NC12CC3CC(CC(O)(C3)C1)C2.O=C(O)/C=C/C(=O)O | 6.5 | 2 | 0.7 | Toxic
31 | CC[C@H](C[C@H](O)[C@@H](N)CN1CC(=O)N(c2ccccc2Cl)CC1(C)C)C(=O)N[C@H]1C2CC3CC1C[C@@](O)(C3)C2.O=C(O)/C=C/C(=O)O | 1.8 | 1.1 | 0.7 | Toxic
32 | CCCCNC(=O)[C@@H](C[C@H](O)[C@@H](N)CN1CC(=O)N(c2ccccc2Cl)CC1(C)C)C(C)C.O=C(O)/C=C/C(=O)O |  |  | 0.8 | Toxic
33 | CC(C)[C@H](C[C@H](O)[C@@H](N)CN1CC(=O)N(c2ccccc2Cl)CC1(C)C)C(=O)Nc1cccnc1 | 19 | 2.1 | 1.9 | 
